Article PMC8223535 (The Yale Journal of Biology and Medicine, 2021)

Columns and labels:
[1] = test system: T. brucei brucei (Lafia strain); experiment: In vivo anti-Trypanosoma evaluation in infected rats; set-up: species or system Trypanosoma brucei brucei in male Wistar rats; conditions: 3.5 mg/kg bw in corn oil, reference drug, data not shown
How it was run: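 Male Wistar rats (120–130 g, acclimated 14 days) each received 0.2 mL of infected rat blood diluted in 0.9% saline (1 x 102 trypanosomes). Dosing began after the 72-h lag, on the first parasite-positive day. It ran daily for 5 days: test compound at 40 mg/kg bw or diminazene aceturate at 3.5 mg/kg bw, in corn oil. Controls were vehicle-infected and uninfected. Tail-blood smears were counted at ×100, and survival was tracked. n=5, mean ± SEM, ANOVA with Dunnett.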

[2] = cited from earlier work
[3] = test system: Trypanosoma congolense IL3000 bloodstream form; experiment: In vitro anti-Trypanosoma activity, luminescence-based parasite viability; assay type: cell-based; conditions: 72 h, 0 to 25 µg/mL
How it was run: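 T. congolense IL3000 bloodstream forms were kept in HMI-9-type medium (IMDM, 20% FBS, supplements) in air at 33°C. Parasites were seeded at 1 × 10^5 cells/mL with test compound at 0 to 25 µg/mL and incubated 72 h at 33°C. Viability was read by ATP luminescence. Pentamidine was the reference. The 50% value came from a non-linear regression dose-response fit. Triplicates, three independent runs.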

CC(=O)NCC(=O)O.CC(=O)NCC(=O)O.N=C(N)c1ccc(N=NNc2ccc(C(=N)N)cc2)cc1 [diminazene aceturate]
outcome of infected rats (survival) [1]: survived the infection | systemic parasite burden of infected rats [1]: systemic parasite burden cleared

Nc1nc(N)nc(Nc2ccc([As]3SCC(CO)S3)cc2)n1 (centres unmarked) [melarsoprol]
encephalopathy ([2]; patients treated for late-stage trypanosomiasis): more than 10 % of patients | fatal outcomes among encephalopathy cases ([2]; share of the encephalopathy cases): 40%

N=C(N)c1ccc(OCCCCCOc2ccc(C(=N)N)cc2)cc1 [pentamidine]
effect on in vitro growth of T. congolense (in words) [3]: appreciably hindered the in vitro growth of T. congolense
